Results taken from EPA's CvTdb concentration-time database.
Values joined by “and” are separate entries in the source; they are usually repeats but may differ in a detail not shown here. Identical values can stand only once.

Tests used:
human = assay: amount in urine after dosing (umol); details: dosed: tert-amyl methyl ether
How it was run: (§1)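 A PubMed search, classifier screening and manual review identified published in vivo toxicokinetic studies, which together with two structured collections supplied concentration-versus-time and amount-versus-time points. Points were mostly digitised from plot screenshots with WebPlotDigitizer, otherwise copied from tables. Dose, route, subject details and medium were hand-curated from each paper, and sampling and analytical methods are those of the sources, often unreported.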

mouse = assay: concentration in blood after dosing; negative times count back from the end of exposure; details: dosed: tert-amyl methyl ether, inhalation, duration: 6 hr, male, CD-1 (Charles River)
How it was run: as §1

CC(O)C(C)(C)O (stereo unspecified) [2-methyl-2,3-butanediol]
human, inhalation, duration: 4 hr
Details	amount in urine
0.2902 h, 38.4 ppm	3.72
6.051 h, 3.8 ppm	2.15
6.373 h, 38.4 ppm	16.5
12.12 h, 3.8 ppm	3.45
12.25 h, 38.4 ppm	30.5
18.08 h, 3.8 ppm	2.56
18.3 h, 38.4 ppm	29.8
24.08 h, 3.8 ppm	3.27
24.35 h, 38.4 ppm	31.2
30.04 h, 3.8 ppm	2.77
30.25 h, 38.4 ppm	25.2
36.13 h, 3.8 ppm	2.42
36.31 h, 38.4 ppm	28.1
42.02 h, 3.8 ppm	1.67
42.34 h, 38.4 ppm	17
47.89 h, 3.8 ppm	2.12
48.2 h, 38.4 ppm	23.9
54.05 h, 3.8 ppm	1.93
54.23 h, 38.4 ppm	14.1
59.94 h, 3.8 ppm	1.6
60.36 h, 38.4 ppm	18.1
66.02 h, 3.8 ppm	1.63
66.19 h, 38.4 ppm	12.1
71.9 h, 3.8 ppm	1.44
72.24 h, 38.4 ppm	11.2
225 s, 3.8 ppm	0.476

human, oral
Details	amount in urine
0.2379 h, 5 mg	0.118
6.002 h, 15 mg	1.07
6.23 h, 5 mg	0.379
11.79 h, 15 mg	1.97
12.07 h, 5 mg	0.593
17.9 h, 15 mg	2.14
18.15 h, 5 mg	0.435
24 h, 15 mg	2.43
24.24 h, 5 mg	0.394
29.83 h, 15 mg	2.27
30.07 h, 5 mg	0.532
35.87 h, 15 mg	2.31
36.08 h, 5 mg	0.4
41.73 h, 15 mg	1.29
42.17 h, 5 mg	0.374
47.83 h, 15 mg	1.66
48.27 h, 5 mg	0.367
53.95 h, 15 mg	1.48
54.08 h, 5 mg	0.38
59.71 h, 15 mg	1.02
60.18 h, 5 mg	0.324
65.84 h, 15 mg	0.758
66.2 h, 5 mg	0.264
71.94 h, 15 mg	1.05
72 h, 5 mg	0.243
77.76 h, 15 mg	1.07
78.1 h, 5 mg	0.243
83.97 h, 15 mg	0.611
84.2 h, 5 mg	0.244
89.71 h, 15 mg	0.61
90 h, 5 mg	0.214
95.84 h, 15 mg	0.463
96.03 h, 5 mg	0.188
235 s, 15 mg	0.223

CCC(C)(C)O [tertiary amyl alcohol]
mouse
Details	concentration in blood
0.1295 h, 2500 ppm	209000 ng/mL
0.1808 h, 500 ppm	29600 ng/mL
0.1823 h, 500 ppm	32600 ng/mL
0.1835 h, 500 ppm	34900 ng/mL
0.1993 h, 2500 ppm	170000 ng/mL
0.2 h, 2500 ppm	165000 ng/mL
0.2011 h, 2500 ppm	158000 ng/mL
0.5116 h, 500 ppm	16700 ng/mL
0.5437 h, 500 ppm	19500 ng/mL
0.545 h, 500 ppm	22000 ng/mL
0.5455 h, 500 ppm	23100 ng/mL
0.5766 h, 2500 ppm	194000 ng/mL
0.5768 h, 2500 ppm	193000 ng/mL
0.5776 h, 2500 ppm	187000 ng/mL
0.59 h, 2500 ppm	109000 ng/mL
1.057 h, 500 ppm	3620 ng/mL
1.059 h, 500 ppm	7190 ng/mL
1.061 h, 500 ppm	12200 ng/mL
1.062 h, 500 ppm	12600 ng/mL
1.12 h, 2500 ppm	175000 ng/mL
1.123 h, 2500 ppm	155000 ng/mL and 153000 ng/mL and 151000 ng/mL
1.914 h, 500 ppm	752 ng/mL
1.945 h, 500 ppm	139 ng/mL
2.052 h, 2500 ppm	105000 ng/mL
2.058 h, 2500 ppm	66500 ng/mL and 65300 ng/mL
2.059 h, 2500 ppm	57700 ng/mL
4.101 h, 2500 ppm	3630 ng/mL and 1940 ng/mL
9.951 h, 500 ppm	73.9 ng/mL
10.17 h, 2500 ppm	1840 ng/mL
17.96 h, 500 ppm	8.51 ng/mL
18.11 h, 2500 ppm	2120 ng/mL
126 s, 500 ppm	44300 ng/mL
133 s, 2500 ppm	192000 ng/mL
137 s, 2500 ppm	184000 ng/mL
138 s, 2500 ppm	183000 ng/mL
151 s, 500 ppm	57900 ng/mL
343 s, 500 ppm	42500 ng/mL

mouse, during exposure
Details	concentration in blood
-6 h, 100 ppm	3.59 ng/mL
-5.999 h, 500 ppm	1220 ng/mL
-5.907 h, 500 ppm	2450 ng/mL
-5.876 h, 500 ppm	2750 ng/mL
-5.873 h, 2500 ppm	2950 ng/mL
-5.818 h, 100 ppm	247 ng/mL and 289 ng/mL
-5.817 h, 100 ppm	326 ng/mL and 401 ng/mL
-5.814 h, 500 ppm	4080 ng/mL
-5.771 h, 100 ppm	487 ng/mL
-5.747 h, 2500 ppm	7170 ng/mL
-5.725 h, 100 ppm	600 ng/mL
-5.72 h, 500 ppm	7750 ng/mL
-5.659 h, 100 ppm	386 ng/mL and 450 ng/mL
-5.567 h, 500 ppm	6220 ng/mL
-5.507 h, 500 ppm	5100 ng/mL
-5.476 h, 100 ppm	694 ng/mL
-5.474 h, 500 ppm	9590 ng/mL
-5.464 h, 2500 ppm	25700 ng/mL
-5.433 h, 2500 ppm	29900 ng/mL
-5.244 h, 2500 ppm	40100 ng/mL
-5.135 h, 500 ppm	11400 ng/mL and 11600 ng/mL
-5.134 h, 500 ppm	13700 ng/mL and 14100 ng/mL
-4.958 h, 100 ppm	720 ng/mL
-4.937 h, 100 ppm	510 ng/mL
-4.936 h, 100 ppm	630 ng/mL
-4.934 h, 100 ppm	828 ng/mL
-4.899 h, 2500 ppm	67100 ng/mL
-4.898 h, 2500 ppm	64100 ng/mL and 61600 ng/mL
-4.897 h, 2500 ppm	57400 ng/mL
-4.057 h, 500 ppm	20900 ng/mL
-4.055 h, 500 ppm	23900 ng/mL
-4.054 h, 500 ppm	26200 ng/mL and 27300 ng/mL
-4 s, 500 ppm	33800 ng/mL
-3.898 h, 100 ppm	686 ng/mL
-3.897 h, 100 ppm	870 ng/mL
-3.895 h, 100 ppm	1130 ng/mL
-3.874 h, 100 ppm	926 ng/mL
-3.797 h, 2500 ppm	131000 ng/mL
-3.796 h, 2500 ppm	123000 ng/mL and 121000 ng/mL
-3.791 h, 2500 ppm	94900 ng/mL
-2.118 h, 500 ppm	33200 ng/mL
-2.087 h, 500 ppm	34400 ng/mL and 34600 ng/mL
-2.086 h, 500 ppm	36700 ng/mL
-1.99 h, 2500 ppm	155000 ng/mL
-1.979 h, 100 ppm	1160 ng/mL
-1.978 h, 100 ppm	1210 ng/mL
-1.96 h, 2500 ppm	162000 ng/mL
-1.957 h, 2500 ppm	146000 ng/mL
-1.953 h, 100 ppm	1570 ng/mL
